For orientation: kinact means the rate constant of inactivation at saturating inhibitor.

Entries after “also recorded” stand apart in the source; their conditions may differ.

The source of these data is PMC6319256 (Bioorganic & medicinal chemistry letters, 2018).

For one assay, the system named is K-Ras^G12C. Conditions: cited from earlier work.
The target of assay [1] is T1, Cathepsin B (Homo sapiens, UniProt P07858). As to conditions: cited from earlier work; for kinact: cathepsin B, range stated for both compounds and both enzymes.
For assay [2], the target named is T2, cathepsin L (Homo sapiens, UniProt P07711). Conditions: cited from earlier work; for kinact: cathepsin L, range stated for both compounds and both enzymes.
For assay [3], the target named is T2, cathepsin L. Put plainly: Cathepsin L inhibition kinetics. Type of assay: biochemical.
The target in a further assay is T3, Calpain I (Homo sapiens, UniProt P07384).
T3 sequence (P07384 1-714): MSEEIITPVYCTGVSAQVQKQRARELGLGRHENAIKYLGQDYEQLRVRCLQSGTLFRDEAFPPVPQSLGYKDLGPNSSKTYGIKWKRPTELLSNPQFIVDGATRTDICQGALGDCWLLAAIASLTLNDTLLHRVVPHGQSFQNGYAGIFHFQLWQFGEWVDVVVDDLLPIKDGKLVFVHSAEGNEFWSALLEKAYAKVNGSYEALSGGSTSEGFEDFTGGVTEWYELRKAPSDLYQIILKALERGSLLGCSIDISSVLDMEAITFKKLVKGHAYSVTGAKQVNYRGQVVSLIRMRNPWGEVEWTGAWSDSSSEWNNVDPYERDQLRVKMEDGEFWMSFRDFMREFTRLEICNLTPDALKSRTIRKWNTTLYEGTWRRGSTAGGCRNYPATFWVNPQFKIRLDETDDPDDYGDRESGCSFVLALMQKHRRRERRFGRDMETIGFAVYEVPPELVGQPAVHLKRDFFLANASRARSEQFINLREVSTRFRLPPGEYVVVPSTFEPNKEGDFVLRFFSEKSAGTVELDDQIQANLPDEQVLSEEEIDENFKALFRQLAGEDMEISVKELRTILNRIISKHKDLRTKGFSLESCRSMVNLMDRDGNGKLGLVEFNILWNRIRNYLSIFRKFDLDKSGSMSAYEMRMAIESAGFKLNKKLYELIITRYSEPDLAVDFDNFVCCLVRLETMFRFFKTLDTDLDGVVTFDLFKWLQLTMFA
T3 sequence (P04632 1-268 partner): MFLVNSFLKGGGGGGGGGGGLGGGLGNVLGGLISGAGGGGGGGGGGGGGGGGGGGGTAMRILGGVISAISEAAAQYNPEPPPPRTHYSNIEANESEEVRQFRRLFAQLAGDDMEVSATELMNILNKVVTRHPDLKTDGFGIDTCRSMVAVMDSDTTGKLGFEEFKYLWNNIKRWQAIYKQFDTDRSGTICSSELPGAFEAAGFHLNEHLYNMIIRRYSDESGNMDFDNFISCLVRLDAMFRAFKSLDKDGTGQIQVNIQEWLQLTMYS
Put plainly: Calpain I inhibition with and without preincubation. Type of assay: biochemical. As to conditions: with and without preincubation of the inhibitor.

For assay [4], the target named is T2, cathepsin L. Put plainly: Irreversibility study. Type of assay: biochemical. As to conditions: 50 μM compound preincubated with Cathepsin L (10 nM), gel filtration. In outline:
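Test compound at 50 μM was preincubated with cathepsin L at 10 nM, then passed through a desalting spin column. Flow-through aliquots were assayed for recovery of enzyme activity at several time points.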
Background: In gel filtration, larger molecules generally elute earlier.

For a further assay, the target named is T4, USP8 (Homo sapiens, UniProt P40818).
T4 sequence (P40818 1-1118): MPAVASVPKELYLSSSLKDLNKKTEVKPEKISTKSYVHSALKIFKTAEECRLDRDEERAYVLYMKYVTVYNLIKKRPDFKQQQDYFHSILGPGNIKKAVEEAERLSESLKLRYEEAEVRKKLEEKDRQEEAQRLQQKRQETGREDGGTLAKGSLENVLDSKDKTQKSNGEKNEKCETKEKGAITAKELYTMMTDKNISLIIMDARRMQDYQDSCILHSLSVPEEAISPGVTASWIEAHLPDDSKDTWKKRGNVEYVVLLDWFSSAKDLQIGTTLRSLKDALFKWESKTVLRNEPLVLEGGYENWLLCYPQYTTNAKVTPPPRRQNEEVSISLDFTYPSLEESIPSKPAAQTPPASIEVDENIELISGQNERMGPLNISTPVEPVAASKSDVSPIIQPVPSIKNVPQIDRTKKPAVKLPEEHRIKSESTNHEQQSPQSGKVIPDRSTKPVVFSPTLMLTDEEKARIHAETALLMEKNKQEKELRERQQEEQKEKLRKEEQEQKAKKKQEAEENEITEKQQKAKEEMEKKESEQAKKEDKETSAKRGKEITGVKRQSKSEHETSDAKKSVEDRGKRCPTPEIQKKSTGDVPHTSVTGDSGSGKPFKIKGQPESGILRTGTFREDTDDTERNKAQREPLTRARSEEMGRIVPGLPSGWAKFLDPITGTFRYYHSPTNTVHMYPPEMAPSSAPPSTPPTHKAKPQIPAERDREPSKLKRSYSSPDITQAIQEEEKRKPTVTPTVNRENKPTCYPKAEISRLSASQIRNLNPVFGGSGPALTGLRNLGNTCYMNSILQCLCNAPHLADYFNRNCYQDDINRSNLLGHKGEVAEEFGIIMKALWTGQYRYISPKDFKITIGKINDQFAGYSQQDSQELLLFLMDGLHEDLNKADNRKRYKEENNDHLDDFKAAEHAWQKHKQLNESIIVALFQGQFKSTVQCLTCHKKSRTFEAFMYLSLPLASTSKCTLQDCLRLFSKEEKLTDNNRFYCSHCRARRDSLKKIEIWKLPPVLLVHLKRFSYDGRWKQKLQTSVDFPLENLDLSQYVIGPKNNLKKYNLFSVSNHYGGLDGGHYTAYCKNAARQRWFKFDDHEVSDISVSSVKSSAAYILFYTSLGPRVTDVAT
Put plainly: USP8 inhibition with and without preincubation. Type of assay: biochemical. Conditions: with and without preincubation of the inhibitor.

Assay [5] deals with T1, Cathepsin B. Put plainly: Cathepsin B inhibition with and without preincubation. Type of assay: biochemical. Conditions: with and without preincubation of the inhibitor.

T2 sequence (P07711 114-333): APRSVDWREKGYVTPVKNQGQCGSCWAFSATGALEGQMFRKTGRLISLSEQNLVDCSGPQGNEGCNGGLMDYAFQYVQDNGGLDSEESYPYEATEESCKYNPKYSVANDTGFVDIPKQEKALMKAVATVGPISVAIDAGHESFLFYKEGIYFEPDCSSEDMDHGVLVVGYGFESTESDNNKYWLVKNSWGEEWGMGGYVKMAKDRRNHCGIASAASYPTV

For the molecule `C=CC(=O)N1CCN(c2ncnc3c(F)c(-c4c(O)cccc4F)c(Cl)cc23)CC1` [ARS-1620], in the assay with K-Ras^G12C, the activity in vivo result is listed as “active in vivo”.
As for `O=C(N[C@H](/C=C/S(=O)(=O)c1ccccc1)CCc1ccccc1)[C@H](Cc1ccccc1)NC(=O)N1CCOCC1` [compound 7], the kinact at Cathepsin B [1] is 0.17 to 0.36 s⁻¹. For the same molecule, on cathepsin L [2], the kinact was 0.17 to 0.36 s⁻¹ and the “selectivity cathepsin L vs B as judged by Ki values” was “more selective at inhibiting cathepsin L”.
Consider `O=C(N[C@H](/C=C/S(=O)(=O)c1ccccc1)CCc1ccccc1)[C@H](Cc1cc(I)c(O)c(I)c1)NC(=O)N1CCOCC1` [compound 8], for which, at Cathepsin B [1], the kinact was 0.17 to 0.36 s⁻¹. In addition, the “potency for cathepsin B (kinact/Ki values)” value at Cathepsin B [1] (relative to compound 7) was “increased potency”. At cathepsin L [2], the kinact was 0.17 to 0.36 s⁻¹ and the “selectivity cathepsin L vs B as judged by Ki values” is “reversed selectivity”.
For `C[C@@H](Oc1ccc(Br)cc1Br)C(=O)NC/C=C/S(C)(=O)=O` [compound 11], the “inhibition of cathepsin L” value on cathepsin L [3] is “time and dose dependent inhibition”.
As for `CS(=O)(=O)/C=C/CNC(=O)COc1ccc(Br)cc1Br` [compound 13], the “inhibition of Calpain I” value against Calpain I is listed as “did not inhibit; also recorded: does not inhibit”. Further, the “mode of inhibition (shift of substrate Km)” value on cathepsin L [3] (varying concentrations of compound) was “substrate competitive inhibitor”. Further, the reversibility of inhibition entry at cathepsin L [4] is given as “irreversibly”. The “inhibition of USP8” value against USP8 was “did not inhibit; also recorded: does not inhibit”. Further, the “inhibition of Cathepsin B” value at Cathepsin B [5] is given as “did not inhibit; also recorded: does not inhibit”.
